In ChEMBL document CHEMBL1671796, “Development of non-peptide ligands of growth factor receptor-bound protein 2-SRC homology 2 domain using molecular modeling and NMR spectroscopy” (J Med Chem, 2011):
Active and inactive are the calls of the source. The rule behind the calls is not given here.

Experiments:
[1] = target: T1, Growth factor receptor-bound protein 2 (Homo sapiens, UniProt P62993); experiment: Displacement of biotin-Ahx-PSpYVNVQN from Grb2-SH2 at 5 mM by competition binding assay
Target sequence in this assay (P62993 whole entry, looked up): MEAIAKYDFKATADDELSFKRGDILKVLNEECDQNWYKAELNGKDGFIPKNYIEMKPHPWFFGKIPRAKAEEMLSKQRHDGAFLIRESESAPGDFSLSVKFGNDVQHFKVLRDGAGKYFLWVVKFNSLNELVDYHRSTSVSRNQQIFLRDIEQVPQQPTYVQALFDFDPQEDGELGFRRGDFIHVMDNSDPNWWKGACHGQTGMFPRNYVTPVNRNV

[2] = target: T1, Growth factor receptor-bound protein 2; experiment: Displacement of biotin-Ahx-PSpYVNVQN from Grb2-SH2 by competition binding assay
Target sequence in this assay (P62993 whole entry): as the sequence (P62993 whole entry, looked up) above

[3] = test system: MCF7; experiment: Cytotoxicity against HER2-negative human MCF7 cells after 24 hrs by MTT assay; type: functional, cell-based
In short: (§1)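 Human breast cancer cells tested at 50 and 100 μM: HER2-positive MCF7 and HER2-negative MCF7 and MDA-231. N1 fibroblasts were run alongside at the same two concentrations.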

[4] = test system: MCF7; experiment: Cytotoxicity against HER2-positive human MCF7 cells after 24 hrs by MTT assay; type: functional, cell-based; details: MCF7, 24 h; in short: as §1
[5] = test system: MDA-MB-231; experiment: Cytotoxicity against HER2-negative human MDA231 cells after 24 hrs by MTT assay; type: functional, cell-based; in short: as §1
[6] = target: T1, Growth factor receptor-bound protein 2; experiment: Inhibition of HER2-Grb2 interaction in HER2-positive human MCF7 cells assessed as decrease in interaction at 50 uM by immunoblotting; type: cell-based; parameters: scale not given: the % may be the effect or the level left
Target sequence in this assay (P62993 whole entry, looked up): as above

Structure (SMILES) | inhibition [1] | IC50 [2] | also measured
O=C(N[C@@H](Cc1ccc(OP(=O)(O)O)cc1)C(=O)NCCCN1CCCNC1=O)c1ccccc1 | < 10% | – | –
O=C(O)C[C@@H](Cc1ccc(CP(=O)(O)O)cc1)C(=O)NC1(C(=O)N[C@@H](CC(=O)O)C(=O)NCCCc2cccc3ccccc23)CCCCC1 | – | 0.008 µM | –
CC(=O)N[C@@H](Cc1ccc(OP(=O)(O)O)cc1)C(=O)NC1(CCN2CCCNC2=O)CCCCC1 | – | 56 µM | Activity [3]: inactive; IC50 [4]: 100 µM; Activity [5]: inactive; Activity [6]: 30%
CC(=O)N[C@@H](Cc1ccc(OP(=O)(O)O)cc1)C(=O)NCCCN1CCCC1=O | < 10% | – | –
CCCC(=O)N[C@@H](Cc1ccc(OP(=O)(O)O)cc1)C(=O)NCCN1CCNC1=O | – | 1330 µM | –
O=C(N[C@@H](Cc1ccc(OP(=O)(O)O)cc1)C(=O)NCCN1CCNC1=O)c1ccccc1 | < 10% | – | –
O=C(N[C@@H](Cc1ccc(OP(=O)(O)O)cc1)C(=O)NCCCN1CCCC1=O)c1ccccc1 | < 10% | – | –
CC(=O)NC(Cc1ccc(OP(=O)(O)O)cc1)C(=O)NCCCN1CCCNC1=O (racemic) | – | 2310 µM | –
CC(=O)N[C@@H](Cc1ccc(OP(=O)(O)O)cc1)C(=O)NCCCN1CCCNC1=O | – | 174 µM | –
CC(=O)N[C@@H](Cc1ccc(OP(=O)(O)O)cc1)C(=O)NCCN1CCNC1=O | < 10% | – | –
CC(=O)N[C@H](Cc1ccc(OP(=O)(O)O)cc1)C(=O)NCCCN1CCCNC1=O | < 10% | – | –
CC(=O)N[C@@H](Cc1ccc(OP(=O)(O)O)cc1)C(=O)NCCc1cnc[nH]1 | < 10% | – | –
CCCC(=O)N[C@@H](Cc1ccc(OP(=O)(O)O)cc1)C(=O)NCCCN1CCCC1=O | < 10% | – | –
CCCC(=O)N[C@@H](Cc1ccc(OP(=O)(O)O)cc1)C(=O)NCCCN1CCCNC1=O | – | 314 µM | –
